# Laboratory results taken from ChEMBL document CHEMBL1641573, “3-[(Imidazolidin-2-yl)imino]indazole ligands with selectivity for the α(2)-adrenoceptor compared to the imidazoline I(1) receptor” (Bioorg Med Chem, 2011).
# Key:
# [1] = target: T1, Alpha-2A adrenergic receptor (Homo sapiens) (UniProt P08913); assay: Agonist activity at human recombinant alpha2A adrenergic receptor expressed in CHO cells assessed as induction of [35S]GTPgammaS binding after 60 mins by scintillation counting relative to noradrenaline; type: functional, cell-based
# T1 sequence (whole entry): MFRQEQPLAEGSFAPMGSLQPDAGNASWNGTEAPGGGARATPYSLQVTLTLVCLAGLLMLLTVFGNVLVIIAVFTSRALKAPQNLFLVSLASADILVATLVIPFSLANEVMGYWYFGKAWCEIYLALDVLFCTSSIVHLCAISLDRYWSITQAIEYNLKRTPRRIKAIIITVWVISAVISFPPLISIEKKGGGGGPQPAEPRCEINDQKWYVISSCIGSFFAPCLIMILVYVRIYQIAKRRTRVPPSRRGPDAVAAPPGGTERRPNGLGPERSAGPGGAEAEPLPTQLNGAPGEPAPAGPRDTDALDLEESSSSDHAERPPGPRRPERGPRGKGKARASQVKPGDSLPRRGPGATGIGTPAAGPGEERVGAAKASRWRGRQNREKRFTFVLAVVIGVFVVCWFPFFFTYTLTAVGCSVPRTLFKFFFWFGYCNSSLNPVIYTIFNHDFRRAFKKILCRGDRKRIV
# How it was run: (§1)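 Membranes from CHO-K1 cells expressing human α2A-adrenoceptor, in Tris buffer pH 7.4 with 10 µM GDP, 5 mM MgCl2 and 150 mM NaCl; 5 µg protein preincubated with agonist 30 min at 37 °C, then 0.1 nM [35S]GTPγS for 60 min at 37 °C. Filtration and scintillation counting, duplicates, at least three repeats. Curve fit gave EC50 and intrinsic activity as % of noradrenaline.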
# [2] = target: T2, Adrenergic receptor alpha-1 (Rattus norvegicus, UniProt P15823+P23944+P43140); assay: Displacement of [3H]prazosin from alpha1 adrenergic receptor in Sprague-Dawley rat brain membrane after 45 mins by liquid scintillation counting; type: cell membranes
# T2 sequence (P15823 whole entry): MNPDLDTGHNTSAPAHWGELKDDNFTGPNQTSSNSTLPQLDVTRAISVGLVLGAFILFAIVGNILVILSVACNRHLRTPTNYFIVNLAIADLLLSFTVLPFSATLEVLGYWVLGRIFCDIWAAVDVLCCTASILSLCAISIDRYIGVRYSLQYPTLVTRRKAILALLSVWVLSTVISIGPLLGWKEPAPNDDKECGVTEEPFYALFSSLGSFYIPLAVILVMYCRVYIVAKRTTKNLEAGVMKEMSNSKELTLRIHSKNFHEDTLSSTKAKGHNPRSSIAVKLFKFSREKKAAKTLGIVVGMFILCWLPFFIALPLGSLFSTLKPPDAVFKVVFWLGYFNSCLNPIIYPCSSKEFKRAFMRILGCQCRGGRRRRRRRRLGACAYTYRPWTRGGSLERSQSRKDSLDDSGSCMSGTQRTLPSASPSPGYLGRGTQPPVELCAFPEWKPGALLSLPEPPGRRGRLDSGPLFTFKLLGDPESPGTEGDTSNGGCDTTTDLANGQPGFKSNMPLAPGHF
# T2 sequence (P23944 whole entry): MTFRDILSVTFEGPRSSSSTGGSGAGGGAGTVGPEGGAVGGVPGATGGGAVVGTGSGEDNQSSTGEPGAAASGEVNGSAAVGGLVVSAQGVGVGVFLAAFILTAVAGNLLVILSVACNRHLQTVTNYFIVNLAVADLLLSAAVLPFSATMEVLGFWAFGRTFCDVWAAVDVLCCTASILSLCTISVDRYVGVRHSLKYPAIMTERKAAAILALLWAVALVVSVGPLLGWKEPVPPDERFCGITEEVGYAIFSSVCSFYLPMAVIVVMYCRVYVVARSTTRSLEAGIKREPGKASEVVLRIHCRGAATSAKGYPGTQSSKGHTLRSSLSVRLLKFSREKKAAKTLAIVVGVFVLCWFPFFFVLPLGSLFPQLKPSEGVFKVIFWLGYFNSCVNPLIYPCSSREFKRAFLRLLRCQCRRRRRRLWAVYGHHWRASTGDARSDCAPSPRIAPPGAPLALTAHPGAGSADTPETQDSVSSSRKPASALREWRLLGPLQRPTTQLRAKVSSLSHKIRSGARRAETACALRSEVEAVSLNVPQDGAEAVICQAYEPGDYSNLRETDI
# T2 sequence (P43140 whole entry): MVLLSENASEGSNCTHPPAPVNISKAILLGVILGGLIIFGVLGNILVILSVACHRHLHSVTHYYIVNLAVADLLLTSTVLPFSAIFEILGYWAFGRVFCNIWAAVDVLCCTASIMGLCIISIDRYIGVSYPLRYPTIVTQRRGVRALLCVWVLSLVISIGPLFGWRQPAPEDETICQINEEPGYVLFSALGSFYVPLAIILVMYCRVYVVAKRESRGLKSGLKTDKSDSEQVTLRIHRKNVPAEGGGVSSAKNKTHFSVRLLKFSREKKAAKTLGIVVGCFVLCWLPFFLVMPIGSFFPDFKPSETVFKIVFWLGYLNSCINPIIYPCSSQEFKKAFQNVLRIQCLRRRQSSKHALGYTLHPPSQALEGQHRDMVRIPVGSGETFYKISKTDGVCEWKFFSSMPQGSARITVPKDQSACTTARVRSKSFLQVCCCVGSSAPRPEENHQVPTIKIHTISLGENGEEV
# How it was run: (§2)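 Crude P2 brain membranes from male Sprague–Dawley rats (0.2–0.3 mg protein) incubated with 11 concentrations (0.01 nM–100 µM) and 1 nM of [3H]2BFI (I2), [3H]prazosin (α1) or [3H]RX821002 (α2), at room temperature in triplicate. Non-specific binding: BU224, phenylephrine or rauwolscine. Filtration, scintillation counting, Ki by Cheng–Prusoff from 3–4 experiments.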
# [3] = target: T3, Adrenergic receptor alpha-2 (Rattus norvegicus, UniProt P22086+P19328+P22909); assay: Displacement of [3H]RX821002 from alpha2 adrenergic receptor in Sprague-Dawley rat brain membrane after 45 mins by liquid scintillation counting; type: cell membranes; how it was run: as §2
# T3 sequence (P22086 whole entry): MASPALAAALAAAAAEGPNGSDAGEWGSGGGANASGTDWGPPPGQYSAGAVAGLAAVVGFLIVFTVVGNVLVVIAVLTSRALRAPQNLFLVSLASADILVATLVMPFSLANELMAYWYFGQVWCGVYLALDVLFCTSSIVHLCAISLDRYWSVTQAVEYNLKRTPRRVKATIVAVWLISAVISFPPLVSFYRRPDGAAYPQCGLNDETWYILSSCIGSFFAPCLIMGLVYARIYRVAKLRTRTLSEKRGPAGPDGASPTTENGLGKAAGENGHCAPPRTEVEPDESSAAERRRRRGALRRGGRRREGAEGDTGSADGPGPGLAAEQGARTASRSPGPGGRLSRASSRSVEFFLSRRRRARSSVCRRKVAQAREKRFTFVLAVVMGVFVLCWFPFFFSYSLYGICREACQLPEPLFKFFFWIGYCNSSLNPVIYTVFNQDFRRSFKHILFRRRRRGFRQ
# T3 sequence (P19328 whole entry): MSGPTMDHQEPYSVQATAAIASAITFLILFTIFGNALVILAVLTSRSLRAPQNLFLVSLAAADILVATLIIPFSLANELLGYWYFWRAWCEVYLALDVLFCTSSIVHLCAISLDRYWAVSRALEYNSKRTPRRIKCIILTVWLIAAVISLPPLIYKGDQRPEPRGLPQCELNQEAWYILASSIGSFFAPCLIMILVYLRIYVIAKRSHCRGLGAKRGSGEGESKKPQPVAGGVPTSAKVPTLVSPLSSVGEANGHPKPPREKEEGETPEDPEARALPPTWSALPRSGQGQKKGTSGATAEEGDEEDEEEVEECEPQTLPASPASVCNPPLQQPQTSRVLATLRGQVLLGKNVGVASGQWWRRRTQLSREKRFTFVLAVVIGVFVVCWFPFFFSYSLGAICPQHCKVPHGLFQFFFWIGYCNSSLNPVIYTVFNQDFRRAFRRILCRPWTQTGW
# T3 sequence (P22909 whole entry): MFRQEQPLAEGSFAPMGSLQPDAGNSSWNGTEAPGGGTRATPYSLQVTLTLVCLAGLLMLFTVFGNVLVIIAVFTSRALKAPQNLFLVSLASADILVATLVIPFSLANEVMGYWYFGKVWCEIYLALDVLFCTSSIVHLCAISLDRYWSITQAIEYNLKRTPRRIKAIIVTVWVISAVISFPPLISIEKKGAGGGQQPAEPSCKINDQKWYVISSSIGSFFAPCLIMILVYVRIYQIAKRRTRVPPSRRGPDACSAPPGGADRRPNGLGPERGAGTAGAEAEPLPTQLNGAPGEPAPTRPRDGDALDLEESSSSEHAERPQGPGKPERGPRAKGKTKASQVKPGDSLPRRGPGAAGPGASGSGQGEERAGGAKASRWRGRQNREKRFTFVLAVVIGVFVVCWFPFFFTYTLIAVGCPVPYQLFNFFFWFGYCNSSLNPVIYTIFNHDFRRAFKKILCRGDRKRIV
# Nischarin = Nischarin (Rattus norvegicus, UniProt Q4G017); assay: Displacement of [3H]clonidine from imidazoline I1 receptor in Sprague-Dawley rat kidney membrane after 45 mins by liquid scintillation counting; type: cell membranes
# How it was run: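 Specific binding defined by 10 µM rilmenidine. 11 test concentrations, 50 mM Tris-HCl pH 7.4, room temperature 45 min. Filtration through PEI-soaked glass-fibre filters, scintillation counting, IC50 by curve fitting.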
# Rattus norvegicus [4] = species on record: Rattus norvegicus; assay: Selectivity ratio of IC50 for imidazoline I1 receptor in Sprague-Dawley rat kidney membrane to Ki for alpha2 adrenergic receptor in Sprague-Dawley rat brain membrane; type: cell membranes
# [5] = target: T4, Alpha-2A adrenergic receptor (Homo sapiens, UniProt P08913); assay: Agonist activity at human recombinant alpha2A adrenergic receptor expressed in CHO cells assessed as induction of [35S]GTPgammaS binding after 60 mins by scintillation counting; type: functional, cell-based
# T4 sequence (P08913 whole entry): T1 sequence (whole entry)
# How it was run: as §1, with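 “repeats.” for “repeats. Curve fit gave EC50 and intrinsic activity as % of noradrenaline.”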
# Rattus norvegicus [6] = assay: Cardioprotectant activity in Wistar rat assessed as change in mean arterial pressure at 0.1 mg/kg, iv; type: functional, Artery
# Rattus norvegicus [7] = assay: Cardioprotectant activity in Wistar rat assessed as change in mean arterial pressure at 1 mg/kg, iv; type: functional, Artery
# Rattus norvegicus [8] = assay: Cardioprotectant activity in Wistar rat assessed as change in heart rate at 1 mg/kg, iv; type: functional
# Rattus norvegicus [9] = assay: Cardioprotectant activity in Wistar rat assessed as change in mean arterial pressure at 0.01 mg/kg, iv; type: functional, Artery
# Rattus norvegicus [10] = assay: Cardioprotectant activity in Wistar rat assessed as change in heart rate at 0.01 mg/kg, iv; type: functional
# Rattus norvegicus [11] = assay: Cardioprotectant activity in Wistar rat assessed as change in heart rate at 0.1 mg/kg, iv; type: functional
# Sequence of Nischarin (Q4G017 whole entry): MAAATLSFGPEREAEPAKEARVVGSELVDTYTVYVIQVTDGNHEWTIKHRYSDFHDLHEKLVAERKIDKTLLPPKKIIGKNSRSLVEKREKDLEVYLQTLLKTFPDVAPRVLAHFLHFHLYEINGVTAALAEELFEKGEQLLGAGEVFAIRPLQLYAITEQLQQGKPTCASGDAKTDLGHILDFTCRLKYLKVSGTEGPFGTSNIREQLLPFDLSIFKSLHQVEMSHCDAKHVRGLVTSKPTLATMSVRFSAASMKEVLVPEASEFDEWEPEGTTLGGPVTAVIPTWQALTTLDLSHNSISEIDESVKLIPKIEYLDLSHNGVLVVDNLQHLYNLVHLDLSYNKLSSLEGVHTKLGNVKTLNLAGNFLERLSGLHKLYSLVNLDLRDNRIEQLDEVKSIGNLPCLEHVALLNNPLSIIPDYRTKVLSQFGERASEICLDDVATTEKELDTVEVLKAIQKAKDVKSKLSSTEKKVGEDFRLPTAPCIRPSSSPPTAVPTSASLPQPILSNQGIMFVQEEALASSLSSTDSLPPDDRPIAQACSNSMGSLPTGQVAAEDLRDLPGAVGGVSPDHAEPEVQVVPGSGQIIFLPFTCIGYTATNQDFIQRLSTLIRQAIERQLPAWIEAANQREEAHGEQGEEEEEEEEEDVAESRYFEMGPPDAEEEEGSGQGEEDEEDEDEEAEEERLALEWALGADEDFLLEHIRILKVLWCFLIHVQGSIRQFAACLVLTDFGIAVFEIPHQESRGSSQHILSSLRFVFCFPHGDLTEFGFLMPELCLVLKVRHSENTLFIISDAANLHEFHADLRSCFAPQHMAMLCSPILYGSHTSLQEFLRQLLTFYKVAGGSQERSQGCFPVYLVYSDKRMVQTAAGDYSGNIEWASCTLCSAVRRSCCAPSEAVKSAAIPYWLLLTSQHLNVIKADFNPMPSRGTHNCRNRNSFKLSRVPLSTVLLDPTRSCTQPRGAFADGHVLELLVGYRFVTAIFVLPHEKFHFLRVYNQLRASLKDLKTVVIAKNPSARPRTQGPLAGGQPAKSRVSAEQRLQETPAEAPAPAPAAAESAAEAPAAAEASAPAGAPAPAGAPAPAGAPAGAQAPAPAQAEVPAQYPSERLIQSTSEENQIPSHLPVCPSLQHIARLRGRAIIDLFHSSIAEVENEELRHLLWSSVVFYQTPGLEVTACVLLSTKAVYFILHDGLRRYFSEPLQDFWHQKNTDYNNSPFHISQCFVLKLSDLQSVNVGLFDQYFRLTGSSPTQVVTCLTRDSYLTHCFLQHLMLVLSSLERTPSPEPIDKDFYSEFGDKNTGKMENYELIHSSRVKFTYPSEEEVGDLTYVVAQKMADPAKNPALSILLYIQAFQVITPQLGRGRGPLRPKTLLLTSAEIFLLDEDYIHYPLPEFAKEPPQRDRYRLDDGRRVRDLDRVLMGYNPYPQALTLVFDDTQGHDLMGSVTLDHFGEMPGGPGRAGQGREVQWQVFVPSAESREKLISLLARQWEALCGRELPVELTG
Compound,Intrinsic activity [1] [%],Ki [2] [nM],Ki [3] [nM],IC50 (Nischarin) [nM],Ratio (Rattus norvegicus [4]),EC50 [5] [nM],Activity (Rattus norvegicus [6]) [mmHg],Activity (Rattus norvegicus [7]) [mmHg],Activity (Rattus norvegicus [8]) [bpm],Activity (Rattus norvegicus [9]) [mmHg],Activity (Rattus norvegicus [10]) [bpm],Activity (Rattus norvegicus [11]) [bpm]
Cc1cccc([C@H](C)c2c[nH]cn2)c1C,60,–,–,–,–,–,–,–,–,–,–,–
Brc1cccc2[nH]nc(N=C3NCCN3)c12.Cl,–,984,6420,7560,1,–,–,–,–,–,–,–
COc1ccc2[nH]nc(N=C3NCCN3)c2c1.Cl,–,244,1460,> 100000,> 68,–,–,–,–,–,–,–
Cl.c1ccc2c(N=C3NCCN3)n[nH]c2c1,55,–,39.4,3220,82,82,–,–,–,–,–,–
Cc1cccc2[nH]nc(N=C3NCCN3)c12.Cl,40,46.5,22.6,32500,690,14,-53.5,-22,-155,-17.1,-43,-132
Cl.Clc1ccc2[nH]nc(N=C3NCCN3)c2c1,–,121,10600,> 100000,> 9.4,–,–,–,–,–,–,–
Clc1cccc2cnn(N=C3NCCN3)c12,48,–,–,–,–,15,–,–,–,–,–,–
Cc1ccc2[nH]nc(N=C3NCCN3)c2c1.Cl,–,29000,11400,21200,2,–,–,–,–,–,–,–
Cc1cccc2cnn(N=C3NCCN3)c12,32,–,–,–,–,37,–,–,–,–,–,–
Cc1ccc2c(N=C3NCCN3)n[nH]c2c1.Cl,–,508,176,16600,94.3,–,–,–,–,–,–,–
Cl.Clc1cccc2[nH]nc(N=C3NCCN3)c12,13,69.3,15.9,1840,115,240,-10.8,-23.6,-68,-10.8,-37,-40
Cl.Clc1cccc2c(N=C3NCCN3)n[nH]c12,66,684,133,4010,30,73,-21.7,-37.2,-117,-12.2,-35,-92
c1ccc2c(c1)cnn2N=C1NCCN1 [MARSANIDINE],18,–,–,–,–,160,–,–,–,–,–,–
Clc1cccc2c1cnn2N=C1NCCN1,62,–,–,–,–,180,–,–,–,–,–,–
Cl.Clc1ccc2c(N=C3NCCN3)n[nH]c2c1,–,386,502,2010,4,–,–,–,–,–,–,–
COc1cccc2[nH]nc(N=C3NCCN3)c12.Cl,–,196,748,25600,34,–,–,–,–,–,–,–
